According to ChEMBL document CHEMBL1123060, “Substrate specificity of pyroglutamylaminopeptidase” (J Med Chem, 1985):

How the values were obtained:
[1] = Inhibition of pyroglutamylaminopeptidase at a dose of 8.32 mM relative to Pyrrolidin-2-one-CO-Gly-Ile; conditions: 8320 µM
Procedure, shortened: (§1)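 Enzyme purchased commercially, 5.5 units per digestion in pH 8.0 phosphate deblocking buffer (5% glycerol, 5 mM DTT, 10 mM EDTA, N2/Ar-purged). Preincubated 3 min at 37 °C, then substrate plus Leu internal standard added with the inhibitor at the stated level and digested 180 min at 37 °C. Gly-Ile released was quantitated by amino acid analysis. Values are cleavage relative to the uninhibited digest (set to 1.0), from a single experiment.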

[2] = Inhibition of pyroglutamylaminopeptidase at a dose of 16.64 mM relative to 2-Oxo-hexahydro-pyrimidine-4-carboxylic acid; conditions: 16640 µM; procedure, shortened: as §1
[3] = Inhibition of pyroglutamylaminopeptidase at a dose of 16.64 mM relative to Pyrrolidin-2-one-CO-Gly-Ile; conditions: 16640 µM; procedure, shortened: as §1
[4] = Inhibition of pyroglutamylaminopeptidase at a dose of 8.32 mM relative to 2-Oxo-hexahydro-pyrimidine-4-carboxylic acid; conditions: 8320 µM; procedure, shortened: as §1
[5] = Inhibition of pyroglutamylaminopeptidase at a dose of 13.02 mM relative to 2-Oxo-hexahydro-pyrimidine-4-carboxylic acid; conditions: 13020 µM; procedure, shortened: as §1
[6] = Inhibition of pyroglutamylaminopeptidase at a dose of 13.02 mM relative to Pyrrolidin-2-one-CO-Gly-Ile; conditions: 13020 µM; procedure, shortened: as §1
[7] = Inhibition of pyroglutamylaminopeptidase at a dose of 6.51 mM relative to 2-Oxo-hexahydro-pyrimidine-4-carboxylic acid; conditions: 6510 µM; procedure, shortened: as §1
[8] = Inhibition of pyroglutamylaminopeptidase at a dose of 6.51 mM relative to Pyrrolidin-2-one-CO-Gly-Ile; conditions: 6510 µM; procedure, shortened: as §1

| Hydrolysis rate [1] | Hydrolysis rate [2] | Hydrolysis rate [3] | Hydrolysis rate [4] | Hydrolysis rate [5] | Hydrolysis rate [6] | Hydrolysis rate [7] | Hydrolysis rate [8] | SMILES |
| --- | --- | --- | --- | --- | --- | --- | --- | --- |
| 0.889 | 0.752 | 0.884 | 0.86 | – | – | – | – | O=C1NCCC(C(=O)O)N1 (configuration not stated) |
| – | – | – | – | 0.093 | 0.333 | 0.206 | 0.586 | O=C1CC[C@@H](C(=O)O)N1 [PIDOLIC ACID] |
| – | – | – | – | 0.308 | 0.707 | 0.533 | 0.854 | O=C1NCC(C(=O)O)N1 (configuration not stated) |
